Assay results: ChEMBL document CHEMBL3286393 (J Med Chem, 2014)
The source made the active and inactive calls. No cut-off for these calls is given here.

Tests used:
[1] = molecular target: T1, Prostaglandin G/H synthase 1 (Ovis aries) (UniProt P05979); experiment: Inhibition of purified ovine COX-1 assessed as residual activity by measuring formation of 12-HHT from arachidonic acid preincubated at 10 uM for 5 mins before substrate addition measured after 5 mins by HPLC analysis relative to control; values are per cent of control
T1 sequence (whole entry): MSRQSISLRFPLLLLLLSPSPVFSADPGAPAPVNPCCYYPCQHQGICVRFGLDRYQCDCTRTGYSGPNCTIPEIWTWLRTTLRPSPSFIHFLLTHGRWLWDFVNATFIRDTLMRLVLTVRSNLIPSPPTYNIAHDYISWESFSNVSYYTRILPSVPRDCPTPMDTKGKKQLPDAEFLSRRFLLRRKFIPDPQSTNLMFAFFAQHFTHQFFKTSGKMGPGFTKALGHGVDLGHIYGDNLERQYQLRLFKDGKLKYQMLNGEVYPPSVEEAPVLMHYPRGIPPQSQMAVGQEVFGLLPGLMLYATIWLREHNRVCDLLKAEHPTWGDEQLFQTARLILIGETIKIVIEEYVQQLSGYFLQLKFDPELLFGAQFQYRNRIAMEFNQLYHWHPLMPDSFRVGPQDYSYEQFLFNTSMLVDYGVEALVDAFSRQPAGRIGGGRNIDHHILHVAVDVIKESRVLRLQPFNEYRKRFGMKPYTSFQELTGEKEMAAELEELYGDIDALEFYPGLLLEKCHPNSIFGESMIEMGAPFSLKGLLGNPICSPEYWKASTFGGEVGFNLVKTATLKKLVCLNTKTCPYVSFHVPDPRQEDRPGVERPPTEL

[2] = tested on: Radical scavenging activity; experiment: Antioxidant activity assessed as DPPH free radical scavenging activity at 10 uM after 30 mins […] by spectrophotometric analysis; type: functional
Prostaglandin E synthase = molecular target: T2, Prostaglandin E synthase (Homo sapiens, UniProt O14684); experiment: Inhibition of mPGES1-mediated PGE2 production in microsomes of IL-1beta stimulated human A549 cells preincubated for 15 mins by RP-HPLC analysis; type: cell-based
T2 sequence (O14684 whole entry): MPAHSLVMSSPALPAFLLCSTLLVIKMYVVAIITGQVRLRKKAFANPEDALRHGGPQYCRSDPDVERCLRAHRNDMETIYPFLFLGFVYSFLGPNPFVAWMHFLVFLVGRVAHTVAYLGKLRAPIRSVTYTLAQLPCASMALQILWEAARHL
How it was run: (§1)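 mPGES-1 source: microsomes of A549 cells treated 48 h with IL-1β 2 ng/mL, at 25−50 μg protein/mL in 0.1 M potassium phosphate pH 7.4 with 2.5 mM glutathione. Compound preincubation 15 min at 4 °C; PGH2 (20 μM final) for 1 min; FeCl2/citric acid stop with 11β-PGE2 internal standard. PGE2 by RP-HPLC.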

[3] = molecular target: T3, Prostaglandin E synthase (Homo sapiens) (UniProt O14684); experiment: Inhibition of mPGES1-mediated PGE2 formation in LPS-stimulated human monocytes preincubated for 15 mins before arachidonic acid substrate addition measured after 30 mins by UPLC-MS/MS analysis; type: cell-based
T3 sequence (whole entry): T2 sequence (O14684 whole entry)
How it was run: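 Fresh human monocytes (adherence-isolated, >85% CD14+; 5 × 10⁶/well) primed with LPS 1 μg/mL for 24 h. Washed, 15 min preincubation, then 2.5 μM A23187 plus 20 μM arachidonic acid for 30 min. Eicosanoids extracted and measured by UPLC-MS/MS, normalized to PGB1 as relative intensities. Two to three independent experiments.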

[4] = Aqueous stability of the compound in at 2 uM in 10 mM aqueous ammonium bicarbonate at pH 7.9 assessed as formation of trans-6-(4'-hydroxy-3'-methoxyphenyl)-2,4-dioxo-5-hexenal measured as residual amount of compound by reversed phase liquid chromatography-coupled mass spectrometry; type: physicochemical; settings: buffer, pH 7.9, 2 µM
How it was run: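 Compounds at 2 μM in 10 mM aqueous ammonium bicarbonate pH 7.9, incubated 30 min at 37 °C. Analysed by UPLC-MS on a C18 column, gradient acetonitrile/water with 0.07% formic acid, at 0.7 mL/min. Residual amount given as % of control; three to four independent experiments.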

LNCaP = experiment: Cytotoxicity against human LNCAP cells assessed as cell viability after 24 hrs by MTT assay; type: cell-based
How it was run: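 LNCaP seeded at 10⁴ cells/well and exposed 24 h. MTT added, then 4 h at 37 °C, 5% CO2, dark. Medium removed and formazan dissolved in DMSO; absorbance at 570 nm.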

[5] = molecular target: T4, Polyunsaturated fatty acid 5-lipoxygenase (Homo sapiens, UniProt P09917); experiment: Inhibition of human recombinant 5-LO expressed in Escherichia coli Bl21 (DE3) using arachidonic acid as substrate preincubated for 10 mins measured after 10 mins by RP-HPLC analysis
T4 sequence (P09917 whole entry): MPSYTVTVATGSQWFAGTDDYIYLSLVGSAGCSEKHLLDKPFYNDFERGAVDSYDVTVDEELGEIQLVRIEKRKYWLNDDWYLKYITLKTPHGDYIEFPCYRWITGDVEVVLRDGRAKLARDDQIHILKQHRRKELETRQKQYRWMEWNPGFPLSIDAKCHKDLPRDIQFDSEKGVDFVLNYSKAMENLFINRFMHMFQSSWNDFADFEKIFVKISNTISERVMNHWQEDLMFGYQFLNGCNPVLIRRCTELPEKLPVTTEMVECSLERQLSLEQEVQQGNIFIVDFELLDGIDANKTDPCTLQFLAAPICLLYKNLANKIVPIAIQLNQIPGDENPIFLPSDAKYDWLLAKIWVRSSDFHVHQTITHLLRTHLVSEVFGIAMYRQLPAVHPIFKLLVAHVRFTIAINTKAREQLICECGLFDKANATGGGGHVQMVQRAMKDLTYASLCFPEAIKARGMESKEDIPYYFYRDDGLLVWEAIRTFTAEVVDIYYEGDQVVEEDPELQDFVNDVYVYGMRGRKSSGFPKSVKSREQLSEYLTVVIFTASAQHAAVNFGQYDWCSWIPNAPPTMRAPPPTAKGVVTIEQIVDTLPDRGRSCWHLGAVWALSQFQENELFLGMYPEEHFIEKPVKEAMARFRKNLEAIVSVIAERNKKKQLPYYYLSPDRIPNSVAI
How it was run: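 5-LO expressed from pT3-5LO in E. coli BL21(DE3), semi-purified on ATP-agarose, diluted in PBS with 1 mM EDTA and 1 mM ATP. Preincubated with compound 10 min at 4 °C, then 30 s at 37 °C. Started with 2 mM CaCl2 plus 20 μM arachidonic acid; 10 min at 37 °C; ice-cold methanol stop. Three to four experiments.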

PBMC = experiment: Cytotoxicity against human PBMCs assessed as cell viability after 24 hrs by MTT assay; type: cell-based
How it was run: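 Human PBMC (2 × 10⁵/well), 24 h exposure. MTT then 4 h at 37 °C in darkness. Formazan solubilized with 10% SDS in 20 mM HCl; absorbance 550 nm. Viability relative to untreated cells; IC50 derived.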

[6] = molecular target: T4, Polyunsaturated fatty acid 5-lipoxygenase; experiment: Inhibition of 5-LO in human neutrophils using arachidonic acid as substrate preincubated for 15 mins measured after 10 mins by HPLC analysis
How it was run: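 Fresh human neutrophils, 1 × 10⁷/mL in PBS pH 7.4 with 1 mM CaCl2 and 1 mg/mL glucose, preincubated 15 min at 37 °C. LTB4, its all-trans isomers and 5-H(P)ETE by HPLC.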

[7] = molecular target: T5, Prostaglandin G/H synthase 1 (Homo sapiens, UniProt P23219); experiment: Inhibition of COX1-mediated […] in human platelets assessed as residual activity by measuring formation of 12-HHT from arachidonic acid preincubated at 10 uM for 5 mins measured after 5 mins by RP-HPLC analysis relative to control; values are per cent of control
T5 sequence (P23219 whole entry): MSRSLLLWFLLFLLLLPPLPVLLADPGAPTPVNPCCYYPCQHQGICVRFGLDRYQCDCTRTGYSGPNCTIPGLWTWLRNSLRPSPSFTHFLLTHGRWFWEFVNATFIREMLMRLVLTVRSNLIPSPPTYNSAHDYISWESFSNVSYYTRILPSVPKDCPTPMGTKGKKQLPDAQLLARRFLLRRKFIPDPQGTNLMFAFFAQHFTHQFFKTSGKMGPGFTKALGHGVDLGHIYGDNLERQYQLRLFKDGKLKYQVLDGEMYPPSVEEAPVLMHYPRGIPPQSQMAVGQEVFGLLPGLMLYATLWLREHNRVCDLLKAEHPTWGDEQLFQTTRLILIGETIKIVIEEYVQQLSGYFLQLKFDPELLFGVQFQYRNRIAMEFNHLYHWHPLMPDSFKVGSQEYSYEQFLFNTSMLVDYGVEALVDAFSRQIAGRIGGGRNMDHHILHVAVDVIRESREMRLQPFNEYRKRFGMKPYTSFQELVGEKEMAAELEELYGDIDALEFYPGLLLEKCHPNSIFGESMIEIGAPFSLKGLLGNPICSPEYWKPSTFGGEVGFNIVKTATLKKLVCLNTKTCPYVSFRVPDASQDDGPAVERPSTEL

[8] = molecular target: T1, Prostaglandin G/H synthase 1 (Ovis aries); experiment: Inhibition of purified ovine COX-1 assessed as residual activity by measuring formation of 12-HHT from arachidonic acid preincubated at 10 uM for 5 mins before substrate addition measured after 5 mins by HPLC analysis relative to control
How it was run: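 Purified ovine COX-1 (50 units) in 100 mM Tris pH 8 with 5 mM glutathione, 5 μM hemoglobin and 100 μM EDTA. Preincubated 5 min at 4 °C then 1 min at 37 °C. 5 μM arachidonic acid added; 12-HHT extracted after 5 min and measured by HPLC. Residual activity at 10 μM, three independent experiments.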

[9] = molecular target: T3, Prostaglandin E synthase (Homo sapiens); experiment: Inhibition of mPGES1-mediated PGE2 production in microsomes of IL-1beta stimulated human A549 cells assessed as residual activity preincubated at 10 uM for 15 mins by RP-HPLC analysis relative to control; type: cell-based
How it was run: as §1

[10] = molecular target: T6, Polyunsaturated fatty acid lipoxygenase ALOX12 (Homo sapiens) (UniProt P18054); experiment: Inhibition of 12-LO in human neutrophils assessed as residual activity relative to control; settings: values are per cent of control
T6 sequence (whole entry): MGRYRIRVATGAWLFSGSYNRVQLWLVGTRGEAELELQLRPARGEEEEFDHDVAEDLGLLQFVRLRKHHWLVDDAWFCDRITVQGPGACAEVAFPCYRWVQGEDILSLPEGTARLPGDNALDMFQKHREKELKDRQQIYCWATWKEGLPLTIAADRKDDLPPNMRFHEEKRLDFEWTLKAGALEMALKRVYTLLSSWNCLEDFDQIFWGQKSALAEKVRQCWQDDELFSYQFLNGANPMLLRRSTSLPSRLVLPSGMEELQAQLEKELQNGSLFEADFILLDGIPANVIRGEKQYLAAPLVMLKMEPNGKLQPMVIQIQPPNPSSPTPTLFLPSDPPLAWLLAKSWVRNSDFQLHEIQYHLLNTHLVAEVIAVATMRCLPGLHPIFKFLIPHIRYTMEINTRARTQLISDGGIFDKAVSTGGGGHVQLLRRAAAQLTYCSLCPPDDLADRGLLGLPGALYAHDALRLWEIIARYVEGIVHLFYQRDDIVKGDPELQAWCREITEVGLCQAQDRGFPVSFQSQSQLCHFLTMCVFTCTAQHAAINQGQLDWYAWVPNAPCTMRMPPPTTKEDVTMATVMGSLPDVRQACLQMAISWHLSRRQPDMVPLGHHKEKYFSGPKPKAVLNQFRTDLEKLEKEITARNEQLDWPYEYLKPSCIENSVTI

[11] = molecular target: T5, Prostaglandin G/H synthase 1; experiment: Inhibition of COX1-mediated PGE2 production in human platelets assessed as residual activity by measuring formation of 12-HHT from arachidonic acid preincubated at 10 uM for 5 mins measured after 5 mins by RP-HPLC analysis relative to control
How it was run: (§2)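 Washed human platelets, 10⁸/mL in PBS pH 7.4 with 1 mM CaCl2: 5 min compound preincubation at room temperature, then 1 min at 37 °C. Arachidonic acid 5 μM added; 5 min at 37 °C. 12-HHT extracted and measured by RP-HPLC.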

[12] = molecular target: T5, Prostaglandin G/H synthase 1; experiment: Inhibition of COX1-mediated PGE2 production in human platelets assessed as formation of 12-HHT using arachidonic acid as substrate preincubated for 5 mins measured after 5 mins by RP-HPLC analysis
How it was run: as §2

Mus musculus [13] = experiment: Antiinflammatory activity in zymosan-induced peritonitis CD1 mouse model assessed as suppression of neutrophil infiltration at 1 mg/kg, ip administered 30 mins before challenge measured 4 hrs post zymosan challenge relative to control; type: functional; settings: route intraperitoneal
How it was run: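 Zymosan peritonitis in male CD-1 mice (n = 5−11): ip dose in 2% DMSO/saline 30 min before ip zymosan. Peritoneal lavage with 3 mL cold PBS at 4 h. Exudate cells counted by light microscopy in a Burker chamber after trypan blue staining; % inhibition vs vehicle.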

Mus musculus [14] = experiment: Antiinflammatory activity in zymosan-induced peritonitis CD1 mouse model assessed as suppression of MPO activity at 1 mg/kg, ip administered 30 mins before challenge measured 4 hrs post zymosan challenge relative to control; type: functional; settings: route intraperitoneal
How it was run: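 In male CD-1 mice (n = 5−11 per group), dose was given ip in 2% DMSO/saline 30 min before ip zymosan (2 mg/mL, 0.5 mL). Lavage 4 h later. Pelleted exudate cells disrupted; supernatant mixed with 0.167 mg/mL o-dianisidine and 0.0005% H2O2 in PBS, read kinetically by absorbance. U/mL from human neutrophil MPO calibration; % inhibition vs vehicle.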

Mus musculus [15] = experiment: Antiinflammatory activity in zymosan-induced peritonitis CD1 mouse model assessed as suppression of LTB4 level at 1 mg/kg, ip administered 30 mins before challenge measured 4 hrs post zymosan challenge relative to control v

Structure (SMILES) | Activity [2] | Stability [4] | IC50 (LNCaP) | IC50 [5] | IC50 (PBMC) | IC50 [6] | inhibition [8] | residual activity [10] | also measured
COc1ccc2c(c1)c(CC(=O)O)c(C)n2C(=O)c1ccc(Cl)cc1 |  |  |  |  |  |  |  |  | residual activity [1]: 25%
O=C1O[C@H]([C@@H](O)CO)C(O)=C1O | 20.4% |  |  |  |  |  |  |  | 
Clc1ccccc1-c1nc2c3ccccc3c3ccccc3c2[nH]1 |  |  |  |  |  |  |  |  | IC50 (Prostaglandin E synthase; read-out: IC50): 0.02 µM; inhibition [3]: Active
COc1cc(/C=C/C(=O)/C=C/c2cc(F)c(O)c(OC)c2)cc(F)c1O | 80.5% | Unstable | 25.1 µM | 0.6 µM | > 50 µM | 8.1 µM | inactive | 67.7% | residual activity [7]: 65.2%; Activity [9]: 58.8%
COc1cc(/C=C/C(=O)CC(=O)/C=C/c2cc(CCC(C)C)c(O)c(OC)c2)cc(CCC(C)C)c1O | 64.3% | Unstable |  | 2.8 µM |  | 80.2 µM | inactive | 75.7% | inhibition [11]: inactive; Activity [9]: 71.7%
COc1cc(CCC(=O)CC(=O)CCc2cc(CCC(C)C)c(O)c(OC)c2)cc(CCC(C)C)c1O | 71.9% | 87.4% | > 50 µM | 0.4 µM | > 50 µM | 2.9 µM |  | 76.4% | inhibition [11]: inactive; residual activity [1]: 82.7%; IC50 (Prostaglandin E synthase; a549): Not Active
COc1cc(/C=C/C(=O)CC(=O)/C=C/c2cc(F)c(O)c(OC)c2)cc(F)c1O | 61.4% | Unstable | > 50 µM | 0.4 µM | > 50 µM | 10 µM | inactive | 69.7% | IC50 (Prostaglandin E synthase; read-out: IC50): 8.7 µM; IC50 [12]: 7.5 µM
CC(C)c1ccc2c(c1)c(SC(C)(C)C)c(CC(C)(C)C(=O)O)n2Cc1ccc(Cl)cc1 |  |  |  |  |  |  |  |  | inhibition in vivo at 1 mg/kg (Mus musculus [13]): 41%; inhibition in vivo at 1 mg/kg (Mus musculus [14]): 41%; inhibition in vivo at 1 mg/kg (Mus musculus [15]): 63%
